High-throughput results from PubChem.
TAAR1 antagonist – human TAAR1 antagonism. CHO RD-HGA16 TAAR1, Fluo-8 calcium fluorescence, antagonist. inhibition, % at 3 µM. 360,000 compounds, 1.5% hits. AID 624466;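 active means inhibition above a per-plate cutoff, the mean inhibition of test compounds on that plate plus 3 SD, cut at about 49% in these data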;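 further: 0% = DMSO plus EC80 beta-PEA response and 100% = DMSO alone without agonist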
Target sequence (Q96RJ0 whole entry, looked up): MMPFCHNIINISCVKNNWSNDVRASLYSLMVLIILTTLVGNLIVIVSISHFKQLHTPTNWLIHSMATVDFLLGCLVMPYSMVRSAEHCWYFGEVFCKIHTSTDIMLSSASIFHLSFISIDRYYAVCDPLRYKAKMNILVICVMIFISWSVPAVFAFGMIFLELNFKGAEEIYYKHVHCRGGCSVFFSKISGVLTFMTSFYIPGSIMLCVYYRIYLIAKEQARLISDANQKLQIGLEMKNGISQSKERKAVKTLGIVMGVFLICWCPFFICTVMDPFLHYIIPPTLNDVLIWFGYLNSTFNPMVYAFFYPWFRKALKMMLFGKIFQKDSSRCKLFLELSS
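System: RD-HGA16 CHO cells with stable hTAAR1 and Gα16 | Probe or stimulus: EC80 β-phenethylamine stimulus | Dosing: 3 µM, single point | Times: Dye loading 75 min at 37 °C, then 30 min room temperature | Measured by: Fluo-8 calcium-sensitive fluorescence | Read-out basis: % inhibition of agonist calcium response | Replicates: n of 1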
NTR1 ag – activates human neurotensin receptor 1; activation, % at 20 µM; 330,000 compounds, 0.17% hits; NTR1-U2OS beta-arrestin-GFP spot imaging, agonist mode; P30989;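 active means activation at or above 40% of the spot to cytoplasm intensity ratio, with at least 20 cells analyzed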;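 further: 0% = DMSO without peptide and 100% = 100 nM NTR1 peptide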
Target sequence (P30989 whole entry, looked up): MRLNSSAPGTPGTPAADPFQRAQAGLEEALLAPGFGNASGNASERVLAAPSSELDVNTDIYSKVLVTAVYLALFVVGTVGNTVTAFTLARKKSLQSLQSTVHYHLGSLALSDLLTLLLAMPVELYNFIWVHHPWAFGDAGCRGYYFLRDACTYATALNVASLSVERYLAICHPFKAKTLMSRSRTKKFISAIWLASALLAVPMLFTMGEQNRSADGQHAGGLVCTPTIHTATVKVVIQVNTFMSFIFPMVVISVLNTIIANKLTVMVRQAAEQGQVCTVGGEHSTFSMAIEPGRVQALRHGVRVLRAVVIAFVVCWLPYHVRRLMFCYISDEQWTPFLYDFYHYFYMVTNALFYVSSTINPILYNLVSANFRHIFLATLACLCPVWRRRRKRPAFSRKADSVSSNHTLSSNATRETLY
OX1R antag-1 – antagonists of human orexin 1 receptor (OX1R) | 330,000 compounds, 1.8% hits | AID 485270 | OX1R-expressing cells, FRET antagonist read-out | inhibition, % at 6.6 µM; in the data active means inhibition mostly above about 38%, no sharp cut-off; inactive means mostly below about 40%;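 further: 0% = agonist challenge alone and 100% = reference antagonist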
CHO parental Ca – counter-screen: ATP calcium response change in parental CHO cells | inhibition, % at 5.6 µM | 330,000 compounds, 0.63% hits | parental CHO-K1, ATP-induced calcium, Fluo-8 fluorescence;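 active means inhibition above that plate's mean sample inhibition plus 3 SD, cut at about 26% in these data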;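 further: 0% = ATP-challenged DMSO wells and 100% = DMSO wells without ATP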
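Material – parental CHO cells · Reagent – ATP stimulus · Compound – single nominal dose of 5.6 µM per compound · Detection – Fluo-8 fluorescence · Read-out basis – percent inhibition of calcium signal · Controls – ATP-challenged DMSO wells low, unchallenged DMSO wells high · Repeats – no replicates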
OX1R antag-2 – blocks the human orexin 1 receptor | inhibition, % at 5 µM | CHO/OX1R cells, Fluo-8 calcium fluorescence, orexin A | AID 434989 | 330,000 compounds, 0.43% hits | O43613;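 active means inhibition above its plate's threshold, mean inhibition of all tested compounds on the plate plus 3 SD, cut at about 37% in these data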;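 further: 0% = orexin A challenge wells and 100% = SB-334867-A antagonist wells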
TAAR1 agonist – human TAAR1 agonism | Q96RJ0 | CHO RD-HGA16 TAAR1, Fluo-8 calcium fluorescence; vehicle wells 0%, saturating PEA agonist 100% | activation, % at 3 µM | 360,000 compounds, 0.99% hits;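 active means activation above the mean activation of all test compounds in the run plus 3 SD, cut at about 38% in these data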
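Assay system – CHO-derived RD-HGA16 cells with stable Gα16 and human TAAR1 · Compound dosing – one-point dosing at 3 µM (nominal) · Incubation – 17-24 h seeding, 75 min 37 °C dye, 30 min RT · Measured by – kinetic Fluo-8 calcium fluorescence · Control set – DMSO vehicle as 0%, PEA at EC100 as 100% · Repeats – single well for each compound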
OX1R HTRF conf – confirmation of human orexin 1 receptor antagonists, HTRF format. shares compounds with OX1R antag-1. OX1R-expressing cells, HTRF antagonist assay. 1,800 compounds, 49% hits. inhibition, % at 6.6 µM; in the data active means inhibition above about 55%;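 further: CHO cells expressing OX1R stimulated with orexin A at about EC80; 0% = agonist challenge alone and 100% = reference antagonist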
CHO-K1 HTRF cnt – counter-screen for OX1R antagonists: effect in parental CHO-K1 cells; shares compounds with OX1R antag-1; HTRF counterscreen; inhibition, % at 6.6 µM; 1,800 compounds, 48% hits; AID 493232; in the data active means inhibition above about 17%;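 further: 0% = agonist challenge with vehicle and 100% = vehicle alone without agonist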
Active calls of the source: *. The list is not random: actives were taken first. Their share in the collection is about 4%.

How did CCCc1nc2ccccc2c(C(=O)OCC(=O)Nc2ccc(S(=O)(=O)N3CCOCC3)cc2)c1CC do in these assays?
TAAR1 antagonist: 21.8; NTR1 ag: 10.5; OX1R antag-1: -1.9; CHO parental Ca: -16.3; OX1R antag-2: -16.2; TAAR1 agonist: 12.4

Results for CCn1c(NCc2ccc(N(C)C)cc2)nc2ccccc21 ?
TAAR1 antagonist: -6.9; NTR1 ag: -1.1; OX1R antag-1: 25.1; CHO parental Ca: -10.8; OX1R antag-2: -18.4; TAAR1 agonist: 9.3

Results for CCN(CC)C(=O)CN(C)S(=O)(=O)c1cccc2nsnc12 ?
TAAR1 antagonist: -7.5; NTR1 ag: 1.7; OX1R antag-1: 113.9*; CHO parental Ca: -1.3; OX1R antag-2: -20.4; TAAR1 agonist: 2.6; OX1R HTRF conf: 39.8; CHO-K1 HTRF cnt: 38.3*

Results for COC(=O)[C@]12C[C@H](CC(=O)N3CCC(c4ccccc4)CC3)C(=O)N(CCC3=CCCCC3)C1=C[C@H](COCc1ccccc1)O[C@@H]2C ?
TAAR1 antagonist: -19.2; TAAR1 agonist: -1.2

What do the screens show for `Cn1c(=O)c2cc(NC(=O)CCc3cccnc3)ccc2n1Cc1ccc(F)cc1`?
TAAR1 antagonist: 6.7; TAAR1 agonist: 1.5

Results for Cc1ccc(S(=O)(=O)N2CCCc3nc(-c4ccc(F)cc4)ccc32)cc1 ?
TAAR1 antagonist: -37.6; TAAR1 agonist: 0.9

How did Cc1cccc(NC(=O)c2ccc([N+](=O)[O-])o2)n1 do in these assays?
TAAR1 antagonist: -5.0; NTR1 ag: -0.7; OX1R antag-1: 96.8*; CHO parental Ca: -5.3; OX1R antag-2: -7.5; TAAR1 agonist: 10.6; OX1R HTRF conf: 44.9; CHO-K1 HTRF cnt: 63.9*

What do the screens show for `O=C(O)CCC(C(=O)O)n1c(O)c(C2=c3ccccc3=NC2=O)sc1=S` (stereo not drawn)?
TAAR1 antagonist: -2.0; NTR1 ag: 0.5; OX1R antag-1: 149.9*; CHO parental Ca: -0.4; OX1R antag-2: 0.0; TAAR1 agonist: 19.4; OX1R HTRF conf: 68.1*; CHO-K1 HTRF cnt: 105.2*

How did COC(=O)[C@]12C[C@H](CC(=O)N3CCC(c4ccccc4)CC3)C(=O)N(Cc3ccc4c(c3)OCO4)C1=C[C@H](C(C)(C)C)O[C@@H]2C do in these assays?
TAAR1 antagonist: -35.5; TAAR1 agonist: -1.5

What do the screens show for `COC(=O)[C@]12CCCCC=C1N(CCC1=CCCCC1)C(=O)[C@H](CC(=O)NCCc1ccccc1OC)C2`?
TAAR1 antagonist: 39.8; TAAR1 agonist: 34.1

What do the screens show for `COC(=O)CNC(=O)CN(c1ccc(OC)cc1OC)S(=O)(=O)c1ccccc1`?
TAAR1 antagonist: 1.7; NTR1 ag: -0.1; OX1R antag-1: 2.3; CHO parental Ca: -13.5; OX1R antag-2: 6.5; TAAR1 agonist: 1.0

How did CCc1cc2c(=O)c(-c3nc(C)cs3)coc2cc1O do in these assays?
TAAR1 antagonist: 7.2; NTR1 ag: 3.0; OX1R antag-1: 82.1*; CHO parental Ca: -6.8; OX1R antag-2: 12.4; TAAR1 agonist: 0.1; OX1R HTRF conf: 77.6*; CHO-K1 HTRF cnt: -1.2

What do the screens show for `O=C(O)COc1c(Cl)cc(/C=C2/NC(=O)NC2=O)cc1Br`?
TAAR1 antagonist: 10.8; NTR1 ag: -0.1; OX1R antag-1: 87.7*; CHO parental Ca: -8.7; OX1R antag-2: -14.6; TAAR1 agonist: 0.8; OX1R HTRF conf: 41.7; CHO-K1 HTRF cnt: 36.9*

What do the screens show for `COc1cccc2oc3cc(C#Cc4ccccn4)ccc3c(=O)c12`?
TAAR1 antagonist: -4.6; NTR1 ag: 2.3; OX1R antag-1: 79.3*; CHO parental Ca: -34.7; OX1R antag-2: -26.4; TAAR1 agonist: 18.6; OX1R HTRF conf: 63.8*; CHO-K1 HTRF cnt: 13.3

Results for CCCCCc1c2c(cc(O)c1C(=O)O)OC(=O)c1c(cc(OC)cc1C(=O)CCCC)O2 ?
NTR1 ag: 38.4; OX1R antag-1: 29.8; CHO parental Ca: -12.1; OX1R antag-2: -10.7

Results for CN(C)S(=O)(=O)c1cc(NC(=O)COC(=O)c2nc(Cl)ccc2Cl)ccc1Cl ?
TAAR1 antagonist: 19.6; NTR1 ag: 1.6; OX1R antag-1: 26.5; CHO parental Ca: -11.3; OX1R antag-2: 13.1; TAAR1 agonist: 9.0

How did COc1ccc(-c2noc(CCC(=O)N3CCN(c4ccccc4OC)CC3)n2)cc1 do in these assays?
TAAR1 antagonist: 26.5; NTR1 ag: 1.9; OX1R antag-1: 1.9; CHO parental Ca: -19.0; OX1R antag-2: -10.8; TAAR1 agonist: 5.9

Results for CC(C)(C)OC(=O)N[C@H]1C=C[C@@H](CC(=O)OCC(F)(F)F)C1 ?
TAAR1 antagonist: -11.6; TAAR1 agonist: 2.5

How did COc1ccc(/C=N/NC(=O)c2cc(C)on2)c2ccccc12 do in these assays?
TAAR1 antagonist: 19.0; NTR1 ag: 0.1; OX1R antag-1: 86.7*; CHO parental Ca: -28.9; OX1R antag-2: -24.2; TAAR1 agonist: 9.4; OX1R HTRF conf: 64.8*; CHO-K1 HTRF cnt: 11.1

How did CN1CN=C(NS(=O)(=O)c2ccc([N+](=O)[O-])cc2)NC1 do in these assays?
TAAR1 antagonist: -20.9; NTR1 ag: -0.7; OX1R antag-1: 82.8*; CHO parental Ca: -1.8; OX1R antag-2: -9.7; TAAR1 agonist: 6.1; OX1R HTRF conf: 32.2; CHO-K1 HTRF cnt: 29.7*

How did O=c1[nH]c2ccc(Cl)cc2c(-c2ccccc2)c1[N+](=O)[O-] do in these assays?
TAAR1 antagonist: 5.2; NTR1 ag: 1.9; OX1R antag-1: 80.8*; CHO parental Ca: -14.6; OX1R antag-2: 16.5; TAAR1 agonist: 1.0; OX1R HTRF conf: 75.0*; CHO-K1 HTRF cnt: 5.6

How did CC1CCN(C(=O)CN(C)S(=O)(=O)c2cccc3nsnc23)CC1 do in these assays?
TAAR1 antagonist: -9.3; NTR1 ag: 0.2; OX1R antag-1: 82.7*; CHO parental Ca: -11.8; OX1R antag-2: -24.5; TAAR1 agonist: 12.2; OX1R HTRF conf: 29.9; CHO-K1 HTRF cnt: 35.9*

Results for CCOn1c(=O)c(-c2ccc(OC)c(OC)c2)[n+]([O-])c2ccccc21 ?
TAAR1 antagonist: 4.4; NTR1 ag: -0.9; OX1R antag-1: 103.2*; CHO parental Ca: 3.5; OX1R antag-2: 2.7; TAAR1 agonist: 0.5; OX1R HTRF conf: 39.8; CHO-K1 HTRF cnt: 37.0*

What do the screens show for `CCOCC(=O)N1CCN(c2ccc([N+](=O)[O-])cc2)CC1`?
TAAR1 antagonist: 31.5; NTR1 ag: 0.8; OX1R antag-1: 82.6*; CHO parental Ca: 11.9; OX1R antag-2: -21.2; TAAR1 agonist: -1.9; OX1R HTRF conf: 32.9; CHO-K1 HTRF cnt: 29.1*
